Measurements pooled from the literature.
Lines come from different studies, so protocols differ. Converted amounts (≈) assume the structure as drawn.
Organism: Candida albicans

For `Cc1cc(N)c2ccccc2[n+]1CCCCCCCCCC[n+]1c(C)cc(N)c2ccccc21`, the inhibition zone was 13 mm (microbial growth, disc diffusion; 50 µg/disc).
`O=C(Cc1cc(O)c(O)c(O)c1)NCCCCCCCC[P+](c1ccccc1)(c1ccccc1)c1ccccc1.[Br-]` has an MIC of over 32 µg/mL (microbial growth, broth dilution; ATCC90028; 24 h).
For `C[C@@H]1[C@H](O)[C@@H](C)/C=C/C=C/C=C/C=C/C=C/C=C/C=C/[C@H](O[C@@H]2O[C@H](C)[C@@H](O)[C@H](N)[C@@H]2O)C[C@@H]2O[C@](O)(C[C@@H](O)C[C@@H](O)[C@H](O)CC[C@@H](O)C[C@@H](O)CC(=O)O[C@H]1C)C[C@H](O)[C@H]2C(=O)O`, the MFC was 2.5 µg/mL (≈ 2.71 µM) (microbial killing; ATCC90028).
`C[C@@H]1[C@H](O)[C@@H](C)/C=C/C=C/C=C/C=C/C=C/C=C/C=C/[C@H](O[C@@H]2O[C@H](C)[C@@H](O)[C@H](N)[C@@H]2O)C[C@@H]2O[C@](O)(C[C@@H](O)C[C@@H](O)[C@H](O)CC[C@@H](O)C[C@@H](O)CC(=O)O[C@H]1C)C[C@H](O)[C@H]2C(=O)O` has an IC50 of 0.27 µg/mL (microbial growth, broth dilution; ATCC90028).
`C[C@@H]1[C@H](O)[C@@H](C)/C=C/C=C/C=C/C=C/C=C/C=C/C=C/[C@H](O[C@@H]2O[C@H](C)[C@@H](O)[C@H](N)[C@@H]2O)C[C@@H]2O[C@](O)(C[C@@H](O)C[C@@H](O)[C@H](O)CC[C@@H](O)C[C@@H](O)CC(=O)O[C@H]1C)C[C@H](O)[C@H]2C(=O)O` gave an inhibition zone of 21 mm (microbial growth; 1000 µg/mL).
With `O=C(O)c1cn(C2CC2)c2cc(N3CCNCC3)c(F)cc2c1=O` the MIC was 12.5 µM (microbial growth, broth dilution).
`Clc1ccccc1C(c1ccccc1)(c1ccccc1)n1ccnc1` has an inhibition zone of 21 mm (microbial growth, disc diffusion; 100 µg/mL).
With `C[C@@H]1[C@H](O)[C@@H](C)/C=C/C=C/C=C/C=C/C=C/C=C/C=C/[C@H](O[C@@H]2O[C@H](C)[C@@H](O)[C@H](N)[C@@H]2O)C[C@@H]2O[C@](O)(C[C@@H](O)C[C@@H](O)[C@H](O)CC[C@@H](O)C[C@@H](O)CC(=O)O[C@H]1C)C[C@H](O)[C@H]2C(=O)O` the IC50 was 300 nM (microbial growth; ATCC90028).
`C[C@@H]1[C@H](O)[C@@H](C)/C=C/C=C/C=C/C=C/C=C/C=C/C=C/[C@H](O[C@@H]2O[C@H](C)[C@@H](O)[C@H](N)[C@@H]2O)C[C@@H]2O[C@](O)(C[C@@H](O)C[C@@H](O)[C@H](O)CC[C@@H](O)C[C@@H](O)CC(=O)O[C@H]1C)C[C@H](O)[C@H]2C(=O)O` has an inhibition zone of 11 mm (microbial growth, disc diffusion; 35 µg/disc).
The IC50 of `C#CCCCCCCCCCCCC(O)CC(O)CO` (stereo not shown) is reported as over 200 µg/mL (microbial growth, broth dilution; ATCC90028).
For `CCCCCCCOc1c(OC)cc(NC(C)CCCN)c2nc(C(C)(C)C)ccc12` (stereo not shown), the MFC was 10 µg/mL (≈ 23.3 µM) (microbial killing; ATCC90028).
For `C#CCCCCCCCCC=CCC(O)CC(O)CO` (stereo not shown), the IC50 was over 8 µg/mL (microbial growth, broth dilution; ATCC90028).
With `O=C(CCCCCCCCCC[P+](c1ccccc1)(c1ccccc1)c1ccccc1)Nc1ccc(O)c(O)c1.[Br-]` the MIC was 32 µg/mL (microbial growth, broth dilution; ATCC90028; 24 h).
